Source: PubChem
EP2 mod – EP2 receptor modulators, cAMP readout, primary screen, cell-based, HTRF cAMP, PGE2 stimulation; induction, % at 25 µM; hit rate 0.83% among 260,000; EP2-expressing cells, cAMP HTRF FRET, PGE2 co-stimulation; AID 940, 2007;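 active means compounds whose cAMP rise, as percent of the full-agonist control response, exceeds 60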;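 further: rat C6 glioma line stably carrying human EP2 under a CMV promoter; the protocol text gives 20 µM as final concentration; 100% = response of wells given 1 µM PGE2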
Target sequence (P43116 whole entry, looked up): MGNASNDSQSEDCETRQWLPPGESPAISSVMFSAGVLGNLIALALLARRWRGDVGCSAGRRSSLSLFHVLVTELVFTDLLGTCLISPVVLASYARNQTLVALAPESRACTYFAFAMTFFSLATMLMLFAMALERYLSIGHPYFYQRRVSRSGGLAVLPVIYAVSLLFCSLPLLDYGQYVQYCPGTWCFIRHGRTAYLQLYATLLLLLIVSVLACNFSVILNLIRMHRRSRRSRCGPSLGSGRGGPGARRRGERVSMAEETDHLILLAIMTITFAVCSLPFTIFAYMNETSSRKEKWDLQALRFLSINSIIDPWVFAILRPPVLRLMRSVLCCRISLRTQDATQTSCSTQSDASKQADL
MC4R barr agon – MC4R agonists recruiting beta-arrestin, primary screen, cell-based, luminescence, agonist arm of biased-ligand search; Melanocortin receptor 4 (Homo sapiens), P32245; U2OS MC4R beta-arrestin complementation; percent of melanotan II response, DMSO zero; activation, % at 8.9 µM; hit rate 0.98% among 360,000; AID 540308, 2011;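 active means activation above a per-plate cutoff, the mean activation of sample wells on that plate plus 3 SD, cut at about 8% in these data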
MC4R antagonist – MC4R antagonists of cAMP signaling, primary screen, cell-based, TR-FRET, antagonist arm of biased-ligand search | Melanocortin receptor 4 (Homo sapiens), P32245 | MC4R-expressing cells, MTII-stimulated cAMP, LANCE TR-FRET | inhibition, % at 6.5 µM | hit rate 0.48% among 360,000;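 active means inhibition above its plate's cutoff, the mean of tested wells on that plate plus 3 SD, cut at about 29% in these data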;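 further: 0% = Melanotan II alone and 100% = Melanotan II plus saturating MCL0020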
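Assay system: U2OS-MC4R stable cell line; Also added: Melanotan II; Technique: Eu-cAMP/anti-cAMP TR-FRET, emission 671 nm; Times: 30-min compound, 1-h challenge, 1-h detection, room temperature.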
EP2 antag – human EP2 receptor antagonists, primary screen, TR-FRET cAMP, C6 glioma cells; inhibition, % at 25 µM; hit rate 0.52% among 260,000; C6 glioma cells expressing human EP2; cells stimulated with saturating PGE2;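 active means percent inhibition above 40 after rounding to a whole number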;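 further: rat C6 glioma host cells with rolipram phosphodiesterase inhibitor present; the protocol text gives 20 µM as final concentration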
Granule exo inh – LAMP-1 surface exposure blockers, TALL-104 cells – cell-based, flow cytometry, MLPCN library, primary screen | inhibition, % at 10 µM | hit rate 0.66% among 360,000 | AID 651702, 2012 | TALL-104 LAMP-1 surface exposure; cells stimulated with thapsigargin and PMA;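 active means inhibition above about 55%, limit read from the data; inconclusive means no clear call, values can overlap the other calls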
T cell modulator – modulators of CD8 T cell-vesicle binding, primary screen, mouse 2C CD8+ T cells, flow cytometry; 2C CD8+ T cell-vesicle binding; hits give low values; response (vesicle binding), % at 7 µM; hit rate 0.068% among 330,000; AID 2052, 2009;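 active means response, share of CD8 T cells binding vesicles, and their 90th percentile fluorescence all below set limits, cut at about 80% in these data, passing the limit was not always enough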;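 further: values below 100% mean blocked vesicle binding to the CD8+ T cells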
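Read-out – percent CD8+ FL2 mean versus row control · System – murine 2C transgenic CD8+ T lymphocytes · Times – 1.5 h cell–vesicle binding at 37 °C, then 20 min icy labelling · Control set – naked vesicles low, QL9 vesicles with vehicle high · Detection – cytometric PE anti-B7-1 and Alexa647 anti-CD8 signals after 1% paraformaldehyde fixation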
Exocytosis CP01 – inhibitors of lytic granule exocytosis, confirmation, TALL-104 cells, flow cytometry, Cherry Pick01 | shares compounds with Granule exo inh | LAMP-1 externalization; stimulated with PMA plus thapsigargin | inhibition, % at 10 µM | AID 651954, 2012 | hit rate 11% among 1,500; in the data active means inhibition above about 60%;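 further: 0% = stimulated vehicle wells and 100% = unstimulated wells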
Numbers without * were called inactive; i = inactive; ? = inconclusive; / = no result shown. Only some compounds are listed: those with a hit (about 2.6% of all), similar ones and a draw of the others.

SMILES	EP2 mod	MC4R barr agon	MC4R antagonist	EP2 antag	Granule exo inh	T cell modulator	Exocytosis CP01
O=C(NCc1ccccc1Cl)c1ccncc1	/	1	2	/	66*	236	-4
CCC(O)(CC)C(=O)NN(C(=O)CCl)c1ccccc1	-12	-1	3	8	2	296	/
CCOC(=O)C1(CCOc2ccccc2)CCN(Cc2ccc(OCC)c(CO)c2)CC1	/	-1	5	/	81*	216	-12
C=C(C)COc1ccc(-c2n[nH]c(C)c2-c2ccc(OC)cc2)c(O)c1	-26	9.6*	12	4	65*	224	98*
COc1ccc2nc(N3C(=O)C(O)=C(C(=O)c4ccco4)C3c3ccc(C)o3)sc2c1 (stereo not drawn)	/	-2	0	/	-4	/	/
CCCn1c(SCC(=O)OC2CCCCC2)nc2c1c(=O)n(C)c(=O)n2C	-65	/	/	4	/	/	/
CCOc1cccc(CN(C)CC2CCCN(CCc3ccc(Cl)cc3)C2)c1O (stereo not drawn)	/	0	9	/	76*	144	-2
COc1cc2c(cc1OC)CN(Cc1ccccc1)CC2	/	0	10	/	-2	577	/
Brc1ccccc1C1CC(c2ccccc2)=Nc2ccccc2N1 (stereo not drawn)	48	-1	-3	6	-9	194	/
Cc1cc(C(=O)CN2C(=O)NC(C)(c3ccc(F)c(F)c3)C2=O)c(C)n1C1CC1 (stereo not drawn)	/	1	9	/	60*	/	-14
OCc1ccccc1OCCCN1CCC(Cc2ccccc2)CC1	/	0	-3	/	69*	545	-11
CNCc1ccccc1Sc1cc(O)ccc1O	-3	-2	12	106*	73*	55	9
C=CCn1c(SCC(=O)NNC(=O)Nc2ccc(C)cc2)nnc1-c1ccccc1	4	-1	5	6	7	439	/
O=C(c1cccc(C(F)(F)F)c1)N1CCC(=O)N(C(CO)Cc2ccccc2)CC1 (stereo not drawn)	/	-1	5	8	80*	551	-5
CC(Oc1ccccc1F)C(=O)NNC(=O)c1cc2ccccc2o1 (stereo not drawn)	-9	-1	8	-1	-2	444	/
Fc1cccc(NC(=S)N2CCc3ccccc32)c1	/	-1	-2	/	64*	322	-4
CCN(CC(=O)Nc1ccccc1OC)C(=O)c1ccccc1Sc1ccccc1C#N	/	-1	10	/	-2	502	/
CC(C)C(=O)NN1c2ccccc2CCc2ccccc21	7	-1	2	10	-2	335	/
Cc1ccc(CN2C(=O)c3ccccc3NC2c2cc(Br)ccc2O)cc1 (stereo not drawn)	/	0	5	/	74*	299	-2
COC(=O)Nc1ccc(S(=O)(=O)NC2CCS(=O)(=O)C2)cc1 (stereo not drawn)	-11	1	-5	6	64*	404	-14
CN(C)CCCN(C(=O)c1ccc(C(=O)c2ccccc2)cc1)c1nc2ccc(F)cc2s1	/	4	-3	/	59*	103	10
O=C(COc1ccc(Cl)cc1)N1CCN(C(=O)c2cccc(F)c2)CC1	15	-2	4	7	-1	208	/
O=C(OCC(=O)N1CCCc2ccccc21)c1cnc(Cl)c(Cl)c1	13	-6	-3	7	1	165	/
Cc1ccc(-c2nnc(CSc3nnc(COc4ccccc4)n3-c3ccc(C)cc3)o2)cc1	-18	3	4	8	76*	215	-2
Cc1ccc(S(=O)(=O)NC(=NC2CCCCC2)c2ccc(F)cc2)cc1	/	0	6	/	8	154	/
SMILES	EP2 mod	MC4R barr agon	MC4R antagonist	EP2 antag	Granule exo inh	T cell modulator	Exocytosis CP01
Cc1cc(C)nc(Nc2nc(-c3ccccc3)cs2)n1	/	0	-3	/	76*	311	-6
Cc1cc(C)nc(Nc2nc(C(N)c3ccccc3)cs2)n1 (stereo not drawn)	/	-1	-4	/	-7	/	/
COc1ccc(CCNc2cc(C)nc3c(-c4ccccc4)cnn23)cc1OC	-5	0	4	9	-1	389	/
COc1ccccc1-c1cc(NC(C)=O)c2ncc(-c3ccc(S(C)(=O)=O)cc3)n2c1	/	0	11	/	-9	/	/
CCOC(=O)C1(CCOc2ccccc2)CCN(Cc2cccc(F)c2)CC1	/	-1	2	/	64*	202	-12
COc1ccc(N(C(C)C(=O)N/N=C/c2ccc(OC)c(OC)c2)S(C)(=O)=O)cc1 (stereo not drawn)	12	0	-4	9	-3	i	/
Cc1ccc2nc(NCc3ccccc3)[nH]c2c1	-24	-3	-21	10	6	212	/
Fc1cccc(CCN2CCNC[C@@H]2CC2CCCCC2)c1	/	-1	0	/	62*	306	-11
Cc1onc(-c2ccccc2Cl)c1C(=O)N1CCC(Cc2ccccc2)CC1	/	0	0	/	84*	356	-12
O=S(=O)(Nc1cccc(S(=O)(=O)N2CCCC2)c1)c1ccc(F)cc1	/	-3	-1	/	3	/	/
COc1ccc(COc2ccc3c(C)cc(=O)oc3c2)cc1	/	3	-4	/	75*	327	-4
O=C(COC(=O)CC1CC2CCC1C2)NCc1ccc(Cl)cc1 (stereo not drawn)	/	0	-1	/	63*	429	-5
CCc1nnc(NC(=O)[C@@H](NS(=O)(=O)c2ccc3c(c2)OCCO3)C(C)C)s1	/	-1	4	/	58*	/	-4
COc1cccc(CN2CCN(C(=O)c3ccco3)CC2)c1	/	0	-4	/	87*	235	-10
COc1ccc(OCCOC(=O)c2nc3nccc(C)n3n2)cc1	18	2	13	2	58*	197	-4
COc1ccc(C(CNC(=O)c2ccc(-c3ccccc3Cl)o2)N2CCCC2)cc1 (stereo not drawn)	/	5	12	/	-1	/	/
CCC(=O)Nc1sc(Cc2ccccc2)c(C)c1C(N)=O	2	-3	3	7	-3	458	/
CC(=O)Nc1cccc(OCC(=O)NCCC2=CCCCC2)c1	-50	-1	4	7	95*	690	-14
